Experimental findings from ChEMBL document CHEMBL5034012, “Procainamide-SAHA Fused Inhibitors of hHDAC6 Tackle Multidrug-Resistant Malaria Parasites” (J Med Chem, 2021) are described below.

Calls of active or inactive are those of the source. The calls are words filed in the database; no cut-off is given here. A value given as a limit tells only on which side of the number the result lay.

The target of one assay is Histone deacetylase 1 (Homo sapiens, UniProt Q13547). Description: Inhibition of human recombinant HDAC1 using Tosyl-Gly-ProLys(Ac)-AMC as substrate measured after 60 mins by fluorescence assay.
The subject of assay [1] is Plasmodium falciparum. Description: Antiplasmodial activity against ring stage Plasmodium falciparum 3D7 assessed as defective parasite division at 10 times IC50 concentration incubated for 24 hrs by transmission electron microscopy. The format is functional, organism-based. A digest of the protocol: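 Harvested with Plasmagel and fixed in 4% PFA/0.1% glutaraldehyde. Gelatin-embedded; 60nm ultrathin sections. Anti-H3 (1/100) labelled with 10nm protein A-gold. Stained with methylcellulose/0.4% uranyl acetate and imaged by TEM at 120 kV.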

Assay [2] relates to Plasmodium falciparum. Nature of the assay: Antiplasmodial activity against Plasmodium falciparum 3D7 assessed as time to kill initial parasite load at 10 times IC50 concentration. The format is functional. A digest of the protocol: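 Parasite reduction rate assay on 3D7 cultures containing mostly rings, with DHA and pyrimethamine as references. Exposure windows of 6, 24, 48, 72 and 96h; cells then washed, serially diluted 1/3 in fresh RBC and grown 3 weeks before SYBR-green I read-out. Number of wells with growth gives viable parasites per time point, per Sanz et al. One experiment in duplicate.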

For another assay, the target named is Histone deacetylase 3 (Homo sapiens, UniProt O15379). Nature of the assay: Inhibition of human recombinant HDAC3 using Tosyl-Gly-ProLys(Ac)-AMC as substrate measured after 60 mins by fluorescence assay.
Assay [3] has as its system Plasmodium falciparum. Description: Antiplasmodial activity against Cambodian multidrug-resistant Plasmodium falciparum isolate incubated for 96 hrs measured by SYBR Green 1 assay. In kind it is functional, organism-based. The essentials:
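Cambodian isolates chosen by multidrug-resistance pattern, 10 per resistance type. Ring-synchronized cultures at 2% hematocrit and 1% starting parasitemia; 11-point 2-step dilutions from 500nM; 96h incubation, then SYBR-green I read-out. Mefloquine and monodesethylamodiaquine served as positive controls. Triplicate wells, one biological replicate per isolate.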

Assay [4] deals with Plasmodium falciparum. Nature of the assay: Antiplasmodial activity against synchronized ring stage Plasmodium falciparum 3D7 assessed as parasite reduction rate in lag phase by measuring time required to achieve maximum speed of action at 10 times IC50 concentration. In kind it is functional. The essentials: (§1)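 3D7 culture of mostly rings exposed to drug for 6, 24, 48, 72 or 96h. Then washed, serially diluted 1/3 in fresh RBC and grown 3 weeks. Growth read by SYBR-green I. Number of wells with growth used to back-calculate viable parasites at each time point and derive growth parameters. One experiment, run in duplicate.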

Assay [5] has as its system Plasmodium falciparum. Description: Antiplasmodial activity against Plasmodium falciparum late stage IV-V gametocytes assessed as reduction in number of exflagellation centers in at 1 to 10 uM treated for 72 hrs. The format is functional, organism-based. The conditions noted are these: dose 1-10 µM. The essentials: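 Synchronous gametocytes induced; asexual forms removed with N-acetyl glucosamine for 5 days. Day-9 stage IV-V gametocytes, about 1% gametocytemia at 2% hematocrit, treated 72h at 10, 5, 1 or 0.5 µM against 0.1% DMSO. Then washed and recultured with daily medium changes. […], pelleted cells mixed 1:1 with human serum. Exflagellation centers counted over ≥10 fields at 40× within one hour. Two independent experiments; one-way ANOVA.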

In assay [6] the test system is Plasmodium falciparum. Description: Antiplasmodial activity against synchronized ring stage Plasmodium falciparum 3D7 assessed as parasite reduction over one cycle upto 48 hrs at 10 times IC50 concentration. The format is functional. Particulars: time hrs <=48. A digest of the protocol: as §1
The target in a further assay is Histone deacetylase. Nature of the assay: Inhibition of human HDAC using human HeLa cell nuclear extract measured after 60 mins by fluorescence assay. In kind it is tissue-based.
Assay [7] deals with T1, Protein deacetylase HDAC6 (Homo sapiens, UniProt Q9UBN7).
T1 sequence (Q9UBN7 whole entry): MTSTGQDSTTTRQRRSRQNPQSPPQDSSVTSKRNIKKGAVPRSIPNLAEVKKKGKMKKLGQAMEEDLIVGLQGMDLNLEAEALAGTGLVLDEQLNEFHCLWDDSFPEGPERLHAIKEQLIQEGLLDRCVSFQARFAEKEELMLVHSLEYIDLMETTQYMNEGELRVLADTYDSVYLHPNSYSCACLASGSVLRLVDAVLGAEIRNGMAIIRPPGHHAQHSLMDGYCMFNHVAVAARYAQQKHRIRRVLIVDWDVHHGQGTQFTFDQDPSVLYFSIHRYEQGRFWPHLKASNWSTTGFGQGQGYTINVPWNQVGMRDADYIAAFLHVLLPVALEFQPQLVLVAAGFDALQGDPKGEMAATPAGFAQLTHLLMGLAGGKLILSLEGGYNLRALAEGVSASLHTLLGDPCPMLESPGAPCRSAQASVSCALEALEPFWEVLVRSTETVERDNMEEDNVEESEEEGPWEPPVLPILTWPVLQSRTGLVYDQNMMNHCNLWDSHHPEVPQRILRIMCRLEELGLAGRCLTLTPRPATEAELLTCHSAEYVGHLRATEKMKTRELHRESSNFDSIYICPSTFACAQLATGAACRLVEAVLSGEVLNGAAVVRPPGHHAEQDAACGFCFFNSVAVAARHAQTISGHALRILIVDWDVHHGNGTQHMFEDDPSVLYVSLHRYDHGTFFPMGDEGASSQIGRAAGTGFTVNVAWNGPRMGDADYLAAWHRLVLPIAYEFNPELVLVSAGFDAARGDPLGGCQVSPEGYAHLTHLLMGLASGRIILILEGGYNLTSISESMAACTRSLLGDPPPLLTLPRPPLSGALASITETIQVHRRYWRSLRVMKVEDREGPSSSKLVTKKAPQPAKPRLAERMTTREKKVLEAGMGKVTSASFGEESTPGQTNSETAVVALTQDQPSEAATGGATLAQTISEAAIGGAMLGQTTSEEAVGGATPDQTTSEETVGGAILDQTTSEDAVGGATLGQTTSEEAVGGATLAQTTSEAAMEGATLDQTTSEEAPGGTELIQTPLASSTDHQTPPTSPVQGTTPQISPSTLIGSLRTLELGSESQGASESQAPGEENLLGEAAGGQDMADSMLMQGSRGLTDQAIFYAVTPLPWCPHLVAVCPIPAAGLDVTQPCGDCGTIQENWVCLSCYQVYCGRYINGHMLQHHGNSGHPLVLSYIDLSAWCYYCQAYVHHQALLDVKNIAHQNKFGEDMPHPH
Nature of the assay: Inhibition of human recombinant HDAC6 using Tosyl-Gly-ProLys(Ac)-AMC as substrate measured after 60 mins by fluorescence assay.

The test system of assay [8] is Plasmodium falciparum. Description: Inhibition of trophozoite-stage Plasmodium falciparum HDAC in using nuclear extract assessed as H4K16 hyperacetylation at 10 times IC50 concentration incubated for 4 hrs by Western blot analysis. Particulars: in the assay text read “total extract” for “nuclear extract”. The essentials: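 Parasites exposed 4h at 10× IC50, with CQ and 0.1% DMSO as controls. Saponin-lysed (0.15%) and extracted in Laemmli/DTT buffer; 5.10⁶ parasites loaded per lane. Blots probed with anti-H4K16Ac (1/500) and anti-H3 (1/1000). H4K16Ac band intensity normalized to H3. Three independent experiments.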

Assay [9] deals with Plasmodium falciparum. Description: Antiplasmodial activity against Plasmodium falciparum stage IIb-III gametocytes assessed as abnormal morphology by measuring rounded/swollen at highest concentration measured after 72 hrs using Geimsa staining based assay. The format is functional. The essentials: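 Day-4 stage IIb-III gametocytes (asexuals removed by N-acetyl glucosamine), about 1% gametocytemia at 2% hematocrit, treated 72h at 10, 5, 1 or 0.5 µM against 0.1% DMSO. Then washed and recultured with daily medium changes. Morphology and parasitemia scored daily on Giemsa-stained thin smears.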

The subject of a further assay is HepG2. Description: cells. In kind it is functional, cell-based. Particulars: Homo sapiens, HepG2, 72 h.

Chain of Histone deacetylase 3 (O15379 whole entry): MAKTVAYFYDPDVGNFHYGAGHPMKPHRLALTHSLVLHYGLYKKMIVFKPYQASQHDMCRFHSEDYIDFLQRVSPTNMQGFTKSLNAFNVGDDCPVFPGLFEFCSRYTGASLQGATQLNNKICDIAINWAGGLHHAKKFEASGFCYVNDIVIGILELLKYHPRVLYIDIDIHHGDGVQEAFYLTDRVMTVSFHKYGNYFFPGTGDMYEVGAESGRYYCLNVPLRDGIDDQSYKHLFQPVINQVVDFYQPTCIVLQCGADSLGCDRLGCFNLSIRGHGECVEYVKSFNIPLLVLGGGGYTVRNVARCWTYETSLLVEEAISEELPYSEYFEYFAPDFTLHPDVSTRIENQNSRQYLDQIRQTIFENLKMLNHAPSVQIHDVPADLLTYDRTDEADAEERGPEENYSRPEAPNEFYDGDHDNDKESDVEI
Chain of Histone deacetylase 1 (Q13547 whole entry): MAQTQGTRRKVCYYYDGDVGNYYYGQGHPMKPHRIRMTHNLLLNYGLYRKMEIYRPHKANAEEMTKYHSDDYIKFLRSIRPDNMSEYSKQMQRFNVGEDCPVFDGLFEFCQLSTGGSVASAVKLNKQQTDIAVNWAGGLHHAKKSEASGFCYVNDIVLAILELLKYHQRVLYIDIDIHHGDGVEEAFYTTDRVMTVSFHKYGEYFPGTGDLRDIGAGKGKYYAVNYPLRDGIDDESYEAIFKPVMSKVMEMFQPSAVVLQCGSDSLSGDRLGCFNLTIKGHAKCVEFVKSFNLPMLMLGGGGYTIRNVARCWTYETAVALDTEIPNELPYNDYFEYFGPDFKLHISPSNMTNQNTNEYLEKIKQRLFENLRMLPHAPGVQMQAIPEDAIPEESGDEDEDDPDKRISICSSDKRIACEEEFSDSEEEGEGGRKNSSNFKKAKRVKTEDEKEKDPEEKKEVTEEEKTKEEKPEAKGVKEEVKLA

As a reminder, the IC50 is the concentration that gives 50% inhibition. Take `O=C(CCCCCCC(=O)Nc1ccc(C(=O)NC2CCNCC2)cc1)NO`: the IC50 on Histone deacetylase 1 amounted to 150 nM; on Histone deacetylase 3, 110 nM; in the assay with Plasmodium falciparum [3], 70 nM; against Histone deacetylase, 140 nM; in assay [7] it was 19 nM; in the assay on HepG2, 230000 nM. Besides, the outcome in the assay on Plasmodium falciparum [1] and in the assay on Plasmodium falciparum [5] was Active. In addition, the LT99.9 with Plasmodium falciparum [2] was 34.3 h. For the same molecule, the Time in the assay on Plasmodium falciparum [4] was 6 h. Besides, the “log(activity)” value in the assay with Plasmodium falciparum [6] was 4.22. In addition, in the assay on Plasmodium falciparum [8], the fold change (FC) turned out to be 6. Further, the Activity entry with Plasmodium falciparum [9] is recorded as “<=90%”.

For `CCN(CC)CCNC(=O)c1ccc(NC(=O)CCCCCCC(=O)NO)cc1`, the 50% inhibitory concentration (IC50) on Histone deacetylase 1 turned out to be 70 nM; at Histone deacetylase 3, 70 nM; in the assay on Plasmodium falciparum [3], 76 nM; at Histone deacetylase, 60 nM; in assay [7] it was 14 nM; in the assay on HepG2, 8400 nM. Moreover, the result in the assay on Plasmodium falciparum [1] and in the assay on Plasmodium falciparum [5] was Active. For the same molecule, the LT99.9 in the assay with Plasmodium falciparum [2] is 40.3 h. For the same molecule, the Time in the assay with Plasmodium falciparum [4] was determined as 0 h. In the assay on Plasmodium falciparum [6], the “log(activity)” value is 3.8. Besides, the fold change (FC) with Plasmodium falciparum [8] is 6. Further, in the assay on Plasmodium falciparum [9], the Activity result was “<=90%”.
